In ChEMBL document CHEMBL3774374, “The Effect of Small Molecules on Sterol Homeostasis: Measuring 7-Dehydrocholesterol in Dhcr7-Deficient Neuro2a Cells and Human Fibroblasts” (J Med Chem, 2016):
Active and inactive are the calls of the source. The calls are words filed in the database; no cut-off is given here.

How the values were obtained:
[1] = biological target: T1, Delta(24)-sterol reductase (Mus musculus) (UniProt Q8VCH6); assay: Inhibition of DR24 in Dhcr7-deficient mouse Neuro2a cells assessed as decrease in 7-DHC levels at 1 uM by LC-MS/GC-MS analysis; assay type: cell-based
T1 sequence (whole entry): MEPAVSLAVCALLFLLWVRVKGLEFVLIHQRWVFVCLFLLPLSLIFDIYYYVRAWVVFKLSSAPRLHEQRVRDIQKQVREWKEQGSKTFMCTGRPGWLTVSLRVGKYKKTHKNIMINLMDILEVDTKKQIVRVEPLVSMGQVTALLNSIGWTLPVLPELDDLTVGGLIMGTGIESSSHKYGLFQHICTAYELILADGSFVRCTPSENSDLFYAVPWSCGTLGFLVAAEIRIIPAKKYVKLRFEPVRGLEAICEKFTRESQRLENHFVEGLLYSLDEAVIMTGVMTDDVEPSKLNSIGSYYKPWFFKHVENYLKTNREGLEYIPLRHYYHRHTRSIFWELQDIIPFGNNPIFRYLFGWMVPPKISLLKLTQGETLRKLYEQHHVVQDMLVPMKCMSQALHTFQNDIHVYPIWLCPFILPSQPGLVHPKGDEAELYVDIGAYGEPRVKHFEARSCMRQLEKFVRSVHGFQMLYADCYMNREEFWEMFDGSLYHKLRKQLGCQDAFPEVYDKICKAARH
Outline: (§1)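 Dhcr7-deficient Neuro2a cells (13000/well, 0.5% FBS medium) on predeposited compound, 24 h at 37 °C. Hoechst-stained and imaged to count cells. Lysed in methanol containing isotope-labelled sterol standards, derivatized with PTAD 20 min at RT, then isocratic C18 UPLC-MS/SRM. Remaining extract silylated with BSTFA for GC-MS, quantified against d7-cholesterol. Follow-up runs in triplicate.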

[2] = biological target: T2, 3-hydroxy-3-methylglutaryl-coenzyme A reductase (Mus musculus) (UniProt Q01237); assay: Inhibition of HMGCoA reductase in Dhcr7-deficient mouse Neuro2a cells assessed as decrease in 7-DHC levels at 1 uM by LC-MS/GC-MS analysis; assay type: cell-based; outline: as §1
T2 sequence (whole entry): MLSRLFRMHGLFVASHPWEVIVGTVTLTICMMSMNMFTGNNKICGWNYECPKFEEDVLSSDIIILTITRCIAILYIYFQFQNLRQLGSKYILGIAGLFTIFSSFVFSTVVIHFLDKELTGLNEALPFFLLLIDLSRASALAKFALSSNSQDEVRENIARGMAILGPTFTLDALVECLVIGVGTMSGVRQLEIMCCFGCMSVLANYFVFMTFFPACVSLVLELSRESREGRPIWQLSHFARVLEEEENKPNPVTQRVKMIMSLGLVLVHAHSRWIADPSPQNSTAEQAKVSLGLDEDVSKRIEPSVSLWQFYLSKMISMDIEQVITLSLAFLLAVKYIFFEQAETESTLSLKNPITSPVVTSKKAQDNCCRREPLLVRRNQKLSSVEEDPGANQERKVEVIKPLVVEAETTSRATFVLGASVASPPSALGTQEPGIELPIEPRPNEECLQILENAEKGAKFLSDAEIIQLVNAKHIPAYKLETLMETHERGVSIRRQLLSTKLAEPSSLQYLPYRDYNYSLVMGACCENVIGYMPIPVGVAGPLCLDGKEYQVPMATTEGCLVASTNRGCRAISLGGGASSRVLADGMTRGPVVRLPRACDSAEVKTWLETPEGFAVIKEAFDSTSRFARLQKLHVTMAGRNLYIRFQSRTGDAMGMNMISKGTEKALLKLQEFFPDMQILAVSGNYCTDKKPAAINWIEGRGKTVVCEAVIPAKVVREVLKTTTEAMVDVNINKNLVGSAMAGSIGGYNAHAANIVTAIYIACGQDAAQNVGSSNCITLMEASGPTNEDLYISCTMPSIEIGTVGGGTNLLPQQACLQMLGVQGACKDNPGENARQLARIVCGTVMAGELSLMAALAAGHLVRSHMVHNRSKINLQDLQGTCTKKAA

N2a = assay: Decrease in 7-DHC levels in Dhcr7-deficient mouse Neuro2a cells at 1 uM by LC-MS/GC-MS analysis; assay type: functional, cell-based; outline: as §1
[3] = biological target: T3, 3-beta-hydroxysteroid-Delta(8),Delta(7)-isomerase (Mus musculus) (UniProt P70245); assay: Inhibition of delta 8-7 isomerase in Dhcr7-deficient mouse Neuro2a cells assessed as decrease in 7-DHC levels at 1 uM by LC-MS/GC-MS analysis; assay type: cell-based; outline: as §1
T3 sequence (whole entry): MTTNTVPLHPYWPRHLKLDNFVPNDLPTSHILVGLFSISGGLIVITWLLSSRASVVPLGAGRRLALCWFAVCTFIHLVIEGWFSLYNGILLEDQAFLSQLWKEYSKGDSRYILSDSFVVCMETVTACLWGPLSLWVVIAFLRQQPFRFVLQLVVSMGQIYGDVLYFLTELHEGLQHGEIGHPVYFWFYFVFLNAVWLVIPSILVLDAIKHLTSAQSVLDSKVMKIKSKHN

Row | Structure (SMILES) | inhibition [1] | 7-DHC decrease call (active/inactive) [2] | other results
1 | CC(=O)[C@H]1CC[C@H]2[C@@H]3CCC4=CC(=O)CC[C@]4(C)[C@H]3CC[C@]12C | Active | – | –
2 | CCC(C)(C)C(=O)O[C@H]1C[C@@H](C)C=C2C=C[C@H](C)[C@H](CC[C@@H]3C[C@@H](O)CC(=O)O3)[C@H]21 | – | Active | –
3 | CCCC1O[C@@H]2C[C@H]3[C@@H]4CCC5=CC(=O)C=C[C@]5(C)[C@H]4[C@@H](O)C[C@]3(C)[C@]2(C(=O)CO)O1 (stereo partly specified) | – | – | Activity (N2a): Active
4 | CCN(CC)CCO[C@H]1CC[C@@]2(C)C(=CC[C@@H]3[C@@H]2CC[C@]2(C)C(=O)CC[C@@H]32)C1 | – | – | Activity (N2a): Active
5 | CCN(CC)CCOc1ccc(C(O)(Cc2ccc(Cl)cc2)c2ccc(C)cc2)cc1 (stereo unspecified) | Active | – | inhibition [3]: Active
6 | CC[C@H](C)C(=O)O[C@H]1CCC=C2C=C[C@H](C)[C@H](CC[C@@H]3C[C@@H](O)CC(=O)O3)[C@H]21 | – | Active | –
7 | CC[C@H](C)C(=O)O[C@H]1C[C@@H](C)C=C2C=C[C@H](C)[C@H](CC[C@@H]3C[C@@H](O)CC(=O)O3)[C@H]21 | – | Active | –
8 | CC[C@H](C)C(=O)O[C@H]1C[C@H](O)C=C2C=C[C@H](C)[C@H](CC[C@@H](O)C[C@@H](O)CC(=O)O)[C@H]21 | – | Active | –
9 | CCc1c(C)[nH]c2c1C(=O)C(CN1CCOCC1)CC2 (stereo unspecified) | Active | – | –
10 | CN(C)CCC=C1c2ccccc2COc2ccccc21 | Active | – | –
11 | CN1CCN(CCCN2c3ccccc3Sc3ccc(C(F)(F)F)cc32)CC1 | Active | – | –
12 | CN1CCN(CCCN2c3ccccc3Sc3ccc(Cl)cc32)CC1 | Active | – | inhibition [3]: Active
13 | CN1CC[C@]2(c3cccc(O)c3)Cc3nc4ccccc4cc3C[C@H]2C1 | Active | – | –
14 | CO[C@H]1O[C@@H]2O[C@@]3(C)CC[C@H]4[C@H](C)CC[C@@H]([C@H]1C)[C@@]24OO3 | – | Active | –
